# Reference: ChEMBL document CHEMBL1133591, “Potent derivatives of glucagon-like peptide-1 with pharmacokinetic properties suitable for once daily administration” (J Med Chem, 2000)
# Numbered stars: 1 amine (or outer) side, 2 acyl side, 3 side chain; on linkers, the order of the positions; unused ones are H or OH. Square brackets hold non-standard residues; d marks the D form. Side chains are listed from the residue outwards. Peptide text beside a SMILES is read from it. * marks the point of attachment. ξ: configuration not given here. ξγGlu = O=C(O)C(CCC(=O)[*:2])N[*:1]; Palmitoyl = CCCCCCCCCCCCCCCC(=O)*; ξK = NCCCCC(N)C(=O)O
# Target: Glucagon-like peptide 1 receptor (Homo sapiens, UniProt P43220)
# Sequence (P43220 whole entry): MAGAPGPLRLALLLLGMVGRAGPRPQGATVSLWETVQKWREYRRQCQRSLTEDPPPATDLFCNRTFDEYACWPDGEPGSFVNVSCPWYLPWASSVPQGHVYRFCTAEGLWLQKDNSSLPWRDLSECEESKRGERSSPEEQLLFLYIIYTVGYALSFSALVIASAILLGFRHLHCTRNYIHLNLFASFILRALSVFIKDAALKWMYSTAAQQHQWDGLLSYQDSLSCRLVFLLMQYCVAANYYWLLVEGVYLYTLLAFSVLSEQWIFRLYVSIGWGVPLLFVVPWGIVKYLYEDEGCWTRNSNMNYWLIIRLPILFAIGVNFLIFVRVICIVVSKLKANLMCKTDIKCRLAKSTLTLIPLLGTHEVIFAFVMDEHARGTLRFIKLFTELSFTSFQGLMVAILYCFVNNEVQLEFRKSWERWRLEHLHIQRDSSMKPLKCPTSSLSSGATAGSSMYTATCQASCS
# Experiment: Potency measured using recombinant human GLP-1 receptor expressed in Baby Hamster Kidney (BHK)cells
# Type: cell-based
# Conditions: not given
row,EC50,SMILES
1,0.328 nM,CCCCCCCCCCCCCCCC(=O)NC(CCC(=O)NCCCCC(NC(=O)CNC(=O)[C@H](CCCN=C(N)N)NC(=O)CNC(=O)[C@H](CCCN=C(N)N)NC(=O)[C@@H](NC(=O)[C@H](CC(C)C)NC(=O)[C@H](Cc1c[nH]c2ccccc12)NC(=O)[C@H](C)NC(=O)[C@@H](NC(=O)[C@H](Cc1ccccc1)NC(=O)[C@H](CCC(=O)O)NC(=O)[C@H](CCCN=C(N)N)NC(=O)[C@H](C)NC(=O)[C@H](C)NC(=O)[C@H](CCC(N)=O)NC(=O)CNC(=O)[C@H](CCC(=O)O)NC(=O)[C@H](CC(C)C)NC(=O)[C@H](Cc1ccc(O)cc1)NC(=O)[C@H](CO)NC(=O)[C@H](CO)NC(=O)[C@@H](NC(=O)[C@H](CC(=O)O)NC(=O)[C@H](CO)NC(=O)[C@@H](NC(=O)[C@H](Cc1ccccc1)NC(=O)[C@@H](NC(=O)CNC(=O)[C@H](CCC(=O)O)NC(=O)CNC(=O)[C@@H](N)Cc1c[nH]cn1)[C@@H](C)O)[C@@H](C)O)C(C)C)[C@@H](C)CC)C(C)C)C(=O)O)C(=O)O (stereo not given in full) (H-HGEGTFTSDVSSYLEGQAAREFIAWLVRGRG[ξK]([ξγGlu-Palmitoyl])-OH)

# System: not listed separately
# Experiment: Plasma half life was determined in pigs
# Type: ADME, organism-based, Sus scrofa
# Conditions: pig
# Summary of the method: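 Landrace × Duroc × Yorkshire pigs, 25–50 kg, two per compound; single sc dose, 0.5 nmol/kg for analogues, 15 nmol/kg for GLP-1. Jugular catheter blood at 0–72 h, extra early samples for GLP-1; EDTA/aprotinin/bacitracin-stabilized plasma. Unextracted plasma assayed by N-terminal-specific GLP-1 radioimmunoassay against spiked pig-plasma calibrators; half-life calculated per pig, reported as mean ± SD.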
row,SMILES,half-life
1,CCCCCCCCCCCC(=O)NC(CCC(=O)NCCCC[C@H](NC(=O)[C@H](C)NC(=O)[C@H](C)NC(=O)[C@H](CCC(N)=O)NC(=O)CNC(=O)[C@H](CCC(=O)O)NC(=O)[C@H](CC(C)C)NC(=O)[C@H](Cc1ccc(O)cc1)NC(=O)[C@H](CO)NC(=O)[C@H](CO)NC(=O)[C@@H](NC(=O)[C@H](CC(=O)O)NC(=O)[C@H](CO)NC(=O)[C@@H](NC(=O)[C@H](Cc1ccccc1)NC(=O)[C@@H](NC(=O)CNC(=O)[C@H](CCC(=O)O)NC(=O)[C@H](C)NC(=O)[C@@H](N)Cc1c[nH]cn1)[C@@H](C)O)[C@@H](C)O)C(C)C)C(=O)N[C@@H](CCC(=O)O)C(=O)N[C@@H](Cc1ccccc1)C(=O)N[C@H](C(=O)N[C@@H](C)C(=O)N[C@@H](Cc1c[nH]c2ccccc12)C(=O)N[C@@H](CC(C)C)C(=O)N[C@H](C(=O)N[C@@H](CCCN=C(N)N)C(=O)NCC(=O)N[C@@H](CCCN=C(N)N)C(=O)NCC(=O)O)C(C)C)[C@@H](C)CC)C(=O)O (stereo not given in full),15 h
2,CCCCCCCCCCCCCCCC(=O)N[C@@H](CCC(=O)NCCCC[C@H](NC(=O)[C@H](C)NC(=O)[C@H](C)NC(=O)[C@H](CCC(N)=O)NC(=O)CNC(=O)[C@H](CCC(=O)O)NC(=O)[C@H](CC(C)C)NC(=O)[C@H](Cc1ccc(O)cc1)NC(=O)[C@H](CO)NC(=O)[C@H](CO)NC(=O)[C@@H](NC(=O)[C@H](CC(=O)O)NC(=O)[C@H](CO)NC(=O)[C@@H](NC(=O)[C@H](Cc1ccccc1)NC(=O)[C@@H](NC(=O)CNC(=O)[C@H](CCC(=O)O)NC(=O)[C@H](C)NC(=O)[C@@H](N)Cc1cnc[nH]1)[C@@H](C)O)[C@@H](C)O)C(C)C)C(=O)N[C@@H](CCC(=O)O)C(=O)N[C@@H](Cc1ccccc1)C(=O)N[C@H](C(=O)N[C@@H](C)C(=O)N[C@@H](Cc1c[nH]c2ccccc12)C(=O)N[C@@H](CC(C)C)C(=O)N[C@H](C(=O)N[C@@H](CCCNC(=N)N)C(=O)NCC(=O)N[C@@H](CCCNC(=N)N)C(=O)NCC(=O)O)C(C)C)[C@@H](C)CC)C(=O)O,14 h

# Results, then the compound that gave them:
row,half-life,SMILES
1,31 h,CCCCCCCCCCCCCCCC(=O)NCCCC(=O)NCCCC[C@H](NC(=O)[C@H](C)NC(=O)[C@H](C)NC(=O)[C@H](CCC(N)=O)NC(=O)CNC(=O)[C@H](CCC(=O)O)NC(=O)[C@H](CC(C)C)NC(=O)[C@H](Cc1ccc(O)cc1)NC(=O)[C@H](CO)NC(=O)[C@H](CO)NC(=O)[C@@H](NC(=O)[C@H](CC(=O)O)NC(=O)[C@H](CO)NC(=O)[C@@H](NC(=O)[C@H](Cc1ccccc1)NC(=O)[C@@H](NC(=O)CNC(=O)[C@H](CCC(=O)O)NC(=O)[C@H](C)NC(=O)[C@@H](N)Cc1c[nH]cn1)[C@@H](C)O)[C@@H](C)O)C(C)C)C(=O)N[C@@H](CCC(=O)O)C(=O)N[C@@H](Cc1ccccc1)C(=O)N[C@H](C(=O)N[C@@H](C)C(=O)N[C@@H](Cc1c[nH]c2ccccc12)C(=O)N[C@@H](CC(C)C)C(=O)N[C@H](C(=O)N[C@@H](CCCN=C(N)N)C(=O)NCC(=O)N[C@@H](CCCN=C(N)N)C(=O)NCC(=O)O)C(C)C)[C@@H](C)CC
2,8.8 h,CCCCCCCCCCCCCCCC(=O)NCCC(=O)NCCCC[C@H](NC(=O)[C@H](C)NC(=O)[C@H](C)NC(=O)[C@H](CCC(N)=O)NC(=O)CNC(=O)[C@H](CCC(=O)O)NC(=O)[C@H](CC(C)C)NC(=O)[C@H](Cc1ccc(O)cc1)NC(=O)[C@H](CO)NC(=O)[C@H](CO)NC(=O)[C@@H](NC(=O)[C@H](CC(=O)O)NC(=O)[C@H](CO)NC(=O)[C@@H](NC(=O)[C@H](Cc1ccccc1)NC(=O)[C@@H](NC(=O)CNC(=O)[C@H](CCC(=O)O)NC(=O)[C@H](C)NC(=O)[C@@H](N)Cc1c[nH]cn1)[C@@H](C)O)[C@@H](C)O)C(C)C)C(=O)N[C@@H](CCC(=O)O)C(=O)N[C@@H](Cc1ccccc1)C(=O)N[C@H](C(=O)N[C@@H](C)C(=O)N[C@@H](Cc1c[nH]c2ccccc12)C(=O)N[C@@H](CC(C)C)C(=O)N[C@H](C(=O)N[C@@H](CCCN=C(N)N)C(=O)NCC(=O)N[C@@H](CCCN=C(N)N)C(=O)NCC(=O)O)C(C)C)[C@@H](C)CC
